Compound activity from PubChem.
MPTP inh: mitochondrial permeability transition pore inhibitors, primary screen, biochemical, isolated mouse mitochondria, absorbance. Ca2+ swelling absorbance, 30 min. inhibition, % at 10 µM. 360,000 compounds, 1.4% hits;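 active = inhibition of 50% or more, scaled per plate between neutral and stimulator controls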
Hep lipid drop: inhibitors of hepatocyte lipid droplet formation, primary screen, imaging, high-throughput imaging, BODIPY stain; inhibition, % at 6.5 µM; AID 1656, 2009; 240,000 compounds, 0.4% hits; AML12 mouse hepatocytes, oleate lipid droplets;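 active = lipid droplet intensity inhibited by at least 50%, with more than 500 cells counted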
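Technique: fluorescence imaging, 20x objective, two fields per well / Assay system: AML12 hepatocytes (mouse) / Measure: % inhibition of lipid droplet signal / Doses: 6.5 µM single-point dosing / Incubation: overnight exposure / Reagent: 100 µM oleic acid challenge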
ADAM17 inh: ADAM17 inhibitors, primary screen, biochemical, QFRET; recombinant ADAM17, EDANS/DABCYL FRET peptide cleavage; inhibition, % at 6.95 µM; Disintegrin and metalloproteinase domain-containing protein 17 (Homo sapiens), P78536; 370,000 compounds, 0.83% hits;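 active = inhibition above the mean of compounds lying between control limits plus 3 SD, set per campaign, cut at about 8.5% in these data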
ADAM10 inh: human ADAM10 inhibitors, primary screen, biochemical, QFRET, HTS. 370,000 compounds, 0.62% hits. inhibition, % at 7 µM. Disintegrin and metalloproteinase domain-containing protein 10 (Homo sapiens), O14672. recombinant ADAM10, EDANS/DABCYL FRET peptide cleavage, 3 h;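 active = inhibition above a per-campaign cutoff equal to the mean of compounds falling between control-based bounds plus 3 SD, cut at about 20% in these data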
Target sequence (O14672 214-748 limits assumed): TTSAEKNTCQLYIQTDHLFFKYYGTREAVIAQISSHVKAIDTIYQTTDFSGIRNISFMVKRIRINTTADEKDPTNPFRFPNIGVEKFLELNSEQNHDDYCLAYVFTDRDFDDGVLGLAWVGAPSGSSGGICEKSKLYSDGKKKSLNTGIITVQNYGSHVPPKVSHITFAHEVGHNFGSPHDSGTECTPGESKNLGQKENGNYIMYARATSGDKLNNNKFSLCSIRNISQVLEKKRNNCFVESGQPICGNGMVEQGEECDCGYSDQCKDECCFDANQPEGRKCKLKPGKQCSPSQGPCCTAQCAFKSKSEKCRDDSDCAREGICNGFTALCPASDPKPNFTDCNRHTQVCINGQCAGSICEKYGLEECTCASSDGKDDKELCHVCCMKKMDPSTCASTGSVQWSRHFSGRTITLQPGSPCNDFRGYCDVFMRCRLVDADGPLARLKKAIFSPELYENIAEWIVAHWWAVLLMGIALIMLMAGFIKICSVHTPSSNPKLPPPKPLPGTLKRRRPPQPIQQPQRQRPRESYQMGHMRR
V-ATPase pH: regulators of yeast V-ATPase proton pumping, primary screen, pHLuorin cytosolic pH fluorescence. 350,000 compounds, 0.37% hits. AID 504577, 2011. response, % at 10 µM. S. cerevisiae; in the data active = response mostly above about 7.3%, no sharp cut-off; inactive = mostly below about 5.4%; note: actives read high
aDG glyco act: activators of alpha-DG glycosylation, primary screen, uHTS, Pro5-aDG cells, AlphaScreen; alpha-DG glycosylation AlphaScreen (IIH6); 0% Pro5, 100% B10-LARGE cell signal; activation, % at 10 µM; 360,000 compounds, 0.22% hits; AID 624168, 2012;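 active = activation of at least 8% versus controls, or a plate z-score of at least 8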;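 note: Pro5 are CHO cells carrying HIG-tagged alpha-DG that lacks glycosylation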
Rh123 counter: fluorescence retest of MPTP screen hits in isolated mitochondria, single concentration | membrane potential, Rhodamine 123 fluorescence | AID 624504, 2012 | 5,000 compounds, 78% hits | shares compounds with MPTP inh | inhibition, % at 10 µM; in the data active = inhibition above about 22%
Hits are given with their value; 0 = inactive; - = not tested or not shown. Shown are actives, neighbours in structure and some others; about 3.1% of the full set was active somewhere.

SMILES	MPTP inh	Hep lipid drop	ADAM17 inh	ADAM10 inh	V-ATPase pH	aDG glyco act	Rh123 counter
CCCCOc1ccc(S(=O)(=O)Nc2cccnc2)cc1	71.6	-	0	0	0	0	59.1
CC(C)(C)C(=O)NC(=S)NNC(=O)c1ccc(-c2ccccc2)cc1	93.5	0	-	-	0	0	22.6
COC(=O)[C@@]12CCCCC3=C1N(CCC3)C(=O)[C@H]2CC(=O)NCc1ccccc1	-	-	0	0	-	-	-
CCOC(=O)c1ccc(-c2c(C(=O)OCC)oc3cc(O)c(CC)cc3c2=O)o1	82	0	0	0	0	0	86
C=C(C)[C@@H]1CC=C(CN2CCC(N3CCC(C(=O)N4CCCC4)CC3)CC2)CC1	83	0	0	0	0	0	47
COC(=O)C(C(=O)OC)C1OC23CN(S(=O)(=O)c4ccc(C)cc4)C=CC2(C)C3c2ccccc21 (stereo unspecified)	-	-	0	0	-	-	-
C[C@@H]1CN([C@@H](C)CO)C(=O)c2cccc(NC(=O)Nc3cccc4ccccc34)c2O[C@H]1CN(C)S(=O)(=O)c1ccc2c(c1)OCCO2	-	-	0	0	-	-	-
O=C(NN1C(=O)c2cc(Br)ccc2NC1c1ccccc1Cl)c1ccncc1 (stereo unspecified)	0	0	0	0	0	0	-
O=C(NCCc1ccccc1)OCc1cn(-c2ccccc2Cl)nn1	-	-	0	0	-	-	-
CC(NC(=S)Nc1ccc(OC(F)F)cc1OC(F)F)C(C)(C)C (stereo unspecified)	86.2	0	0	0	0	0	90.7
CCOC(=O)CC[C@@H]1CC[C@]2(CCCN(Cc3cccs3)C2)O1	-	-	0	0	-	-	-
Cn1c(=O)cc(OCCCC(=O)Nc2cc(-c3ccncc3)ccn2)c2ccccc21	-	-	0	0	-	-	-
O=C(Nc1ccc(Cl)cc1)Nc1cc([N+](=O)[O-])ccc1F	93	0	0	0	0	0	93
COC(=O)c1cccc(NC(=O)NC(=O)c2ccccc2Cl)c1	0	0	0	0	0	0	-
O=C(Nc1ccc([N+](=O)[O-])cc1)Nc1ccc(Cl)cc1F	100	0	0	0	0	0	101
C=CCN1C(=O)[C@@H](CC(=O)N2CCC(c3ccccc3)CC2)[C@]2(C(=O)OCC)CCCCC/C=C/12	-	-	0	0	-	-	-
CN1C(=O)C(C)(C)c2cc(S(=O)(=O)NCCc3ccc(Cl)cc3)ccc21	0	0	0	0	0	0	-
O=C(NCCc1nc2ccccc2[nH]1)c1ccco1	0	-	0	0	0	0	-
O=C1N(c2ccccc2)CC2CC(c3ccccc3)N3CCCC123 (stereo unspecified)	-	-	0	0	-	-	-
NCCOc1ccccc1OCCN	0	0	0	0	0	0	-
O=C(CSc1nc2ccccc2s1)NNC(=S)Nc1ccc(Cl)cc1	93	0	0	0	0	0	86
COc1ccc2c(c1)CCCN2C(=O)C1CCCN(S(=O)(=O)c2c(C(C)C)cc(C(C)C)cc2C(C)C)C1 (stereo unspecified)	-	-	0	0	-	-	-
O=C(N/N=C/c1cn(-c2cccs2)nc1-c1ccccc1)c1ccccc1O	99	0	0	0	0	0	32
CCc1ccc([C@H]2[C@@H]3C(=O)C[C@@H]4C(=O)N(CC)C(=O)[C@@H]4[C@@H]3CN2S(=O)(=O)c2ccc(C)cc2)cc1	0	-	0	0	-	0	-
COC(=O)c1ccc(NC(=O)Nc2ccc(F)cc2)cc1	64	-	0	0	0	0	96
SMILES	MPTP inh	Hep lipid drop	ADAM17 inh	ADAM10 inh	V-ATPase pH	aDG glyco act	Rh123 counter
C=C(O[C@H]1[C@H](O)CC=C(C(=O)O)[C@@H]1O)C(=O)O	-	-	0	0	-	-	-
O=C(Nc1cc(C(F)(F)F)cc(C(F)(F)F)c1)Nc1cnn(-c2ccc([N+](=O)[O-])cc2)c1C(F)(F)F	88	0	0	0	0	0	63
CCOC(=O)c1ccc(NC(=O)Nc2ccc(F)cc2)cc1	97	0	0	0	0	0	85
CC(C)CNC(=O)OCc1cn(Cc2ccccc2)nn1	-	-	0	0	-	-	-
COc1ccc(CN(C(=O)CSc2nnc(-c3ccc(F)cc3)o2)c2ccc(F)cc2)cc1	0	-	0	0	0	0	-
CCN(C[C@H]1N[C@@](Cc2ccccc2)(C(=O)OC)[C@H]2C(=O)N(Cc3ccccc3)C(=O)[C@@H]12)C(=O)Nc1ccc(Cl)cc1	63	-	0	0	0	0	100
N=C1/C(=C/c2cccs2)C(=O)N=C2SN=C(SCc3ccccc3)N12	86	-	0	0	0	0	71
CC1(C(=O)Nc2cccc(C#N)c2)CCN1C(=O)Cc1ccc(-c2ccccc2)cc1 (stereo unspecified)	92	-	0	0	-	0	85
Nc1[nH]c(C(=O)c2ccc(Br)cc2)c(-c2ccc(Br)cc2)c1C(=O)N1CCCCC1	-	-	0	0	-	-	-
COc1ccc(N2CC(C)Cn3c2nc2c3c(=O)n(CCN3CCOCC3)c(=O)n2C)cc1 (stereo unspecified)	0	-	0	0	0	0	-
Cc1ccc(Nc2nc(NCc3ccco3)c3ccccc3n2)cc1	93.4	0	0	0	0	0	89.0
CCOC(=O)C1CCN(C(=O)C(C)(C)NC(=O)Nc2ccc(Cl)cc2Cl)CC1	-	-	0	0	-	-	-
O=[N+]([O-])c1ccc(N2CCN(C(=S)Nc3cccc(F)c3)CC2)cc1	55	0	0	0	0	0	58
O=S(=O)(NCCNc1ncc(C(F)(F)F)cc1Cl)C(F)(F)F	81	0	0	0	0	0	94
CC1(Cc2ccccc2OC(F)(F)F)C(=O)Nc2ccc(S(=O)(=O)NC3CCCCC3)cc21 (stereo unspecified)	0	-	0	0	-	0	-
O=C(NNC(=O)c1ccc(NC(=O)c2ccccc2)cc1)c1ccc(F)cc1	0	0	0	0	0	0	-
C[C@H]1[C@@H](OC(=O)NCc2ccccc2)CC[C@@]23CCCN2C(=O)CCC[C@@H]13	-	-	0	0	-	-	-
Cc1ccc(SCC(=O)Nc2cc([N+](=O)[O-])ccc2O)cc1	102	0	0	0	0	0	99
CC1CCCCN1C(=O)Cn1nnc(-c2cccnc2)n1 (stereo unspecified)	0	0	0	0	0	0	-
CCCCOc1ccc(C(=O)n2ccc3ccc(-c4ccc5ccn(Cc6ccc(OC)cc6)c5c4)cc32)cc1	-	-	0	0	-	-	-
C[C@H]1COc2cc(N3CCCC3)ccc2S(=O)(=O)N1C	-	-	0	0	-	-	-
